Lung fibro prol = blocks proliferation of human lung fibroblasts. LL 47 human lung fibroblast viability, ATP luminescence; stronger effect = lower value. viability, % at 10 µM. hit rate 1.1% among 85,000. AID 719;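 active means viability at or below 50% in the single dose screen; inactive means viability above 50%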;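 further: compound exposure lasted 72 h before the ATP readout; 100% = median luminescence of untreated cell-only wells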
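test system = LL 47 human lung fibroblasts | amount = 1,150 fibroblasts seeded per well | medium = 15% FBS in IMEM | times = overnight cell rest, 72 h compound treatment at 37 °C | measured by = CellTiter-Glo luminescence measuring cellular ATP | read-out = viability percentage against median untreated-cell control | benchmarks = cell-only wells, no compound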
PTEN del growth = growth suppressors of cells with PTEN tumor suppressor deletion; HCT116 PTEN-null viability, CellTiter-Glo, 60 h; stronger effect = lower value; AID 827; viability, % at 10 µM; hit rate 1.2% among 140,000;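 active means viability at or below a set limit, 4 SD under the median of all tested compounds, cut at about 3.7% in these data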;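 further: PTEN knockout HCT116 line with beta catenin targeted HCT116 as companion control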
H69AR inhibit = growth inhibitors of human H69AR lung tumor cells. H69AR lung tumor viability, ATP luminescence, 72 h; stronger effect = lower value. viability, % at 10 µM. hit rate 6% among 85,000;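 active means viability at or below 40%; inactive means viability above 40%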;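 further: multidrug resistant small cell line overexpressing MRP-1 efflux transporter; 100% = mean luminescence of untreated control wells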
HCT116 bCat-KO = beta-catenin-lacking colon tumor cell growth suppression; HCT116 beta-catenin knockout viability, CellTiter-Glo, 60 h; stronger effect = lower value; viability, % at 10 µM; hit rate 1.5% among 140,000; AID 818;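 active means viability at or under a set limit, the compound median less 4 SD, cut at about 6% in these data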;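 further: 0% = Hyamine 1622 control at 20 µM and 100% = untreated cell control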
HUVEC prolif 384 = inhibitors of human endothelial cell proliferation; HUVEC proliferation, CellTiter-Glo luminescence, 72 h; stronger effect = lower value; viability, % at 10 µM (by protocol); hit rate 1.1% among 86,000; AID 648;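 active means viability at or below 30%; inactive means viability above 30%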;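 further: 100% = median luminescence of DMSO-only cell control wells on each plate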
Starred values were filed as active, the others as inactive; . = not tested or not shown. This excerpt belongs to a sample that is enriched for hits.

SMILES	Lung fibro prol	PTEN del growth	H69AR inhibit	HCT116 bCat-KO	HUVEC prolif 384
COc1ccc(CCNC(=O)C2CCN(S(C)(=O)=O)CC2)cc1	98	85	100	90	86
COc1ccc(C(=O)Nc2ccccc2C(N)=O)cc1	104	92	87	85	99
N#Cc1c(NC(=O)CSc2nnnn2C2CCCC2)sc2c1CCCC2	93	111	7.7*	89	102
CCCn1c(/C=N/Nc2nc3ccccc3[nH]2)nc2ccccc21	.	3.0*	.	3.6*	.
CC1Cc2ccccc2N1C(=O)COC(=O)Cn1nnc(-c2ccccc2)n1 (stereo unspecified)	101	98	22*	98	98
COc1ccc(OC)c(N2C(N)=C(C#N)C(c3ccc(OC)c(O)c3)C3=C2CC(C)(C)CC3=O)c1 (stereo unspecified)	97	.	16*	.	86
COCCOC(=O)c1[nH]c2c(c1C)C(=O)CC(c1cc(OC)ccc1OC)C2 (stereo unspecified)	.	31	.	40	.
CC(C)(C)c1cc(NCCCn2ccnc2)n2ncc(-c3ccc(Cl)cc3)c2n1	45*	25	5.2*	20	8.7*
CCc1c(C)nc2ncnn2c1N1CCC(C(=O)Nc2ccccc2)CC1	93	80	57	68	95
FC(F)Sc1ccc(NC(=S)NCC2CCCCC2)cc1	83	6	5.1*	12	43
C=CCNC(=O)c1c(N)n(-c2ccc3c(c2)OCO3)c2nc3ccccc3nc12	31*	38	13*	65	37
Cc1cc(NC(=O)COC(=O)c2ccc(S(=O)(=O)N3CCCc4ccccc43)cc2)no1	75	10	23*	13	68
CCC1(c2ccc(F)cc2)NC(=O)N(CC(=O)Nc2ccc(-c3nc4ccc(C)cc4s3)cc2)C1=O (stereo unspecified)	.	1.3*	.	1.1*	.
O=C(OCn1ncc(Br)c(Br)c1=O)c1c(F)cccc1F	2.0*	1.5*	1.0*	1.4*	2.0*
CSc1n[nH]c(NCc2cccs2)n1	106	78	100	1.2*	107
O=C(N/N=C/c1ccco1)c1cc(-c2ccc3ccccc3c2)n[nH]1	76	27	1.8*	48	3.7*
Cc1ccc(C(=O)N(Cc2ccccc2)C(C)(C)C)cc1C	.	68	.	72	.
CCN(CC)CCN1C(=O)c2oc3ccccc3c(=O)c2C1c1ccccc1 (stereo unspecified)	102	87	.	93	106
Cc1cc(C(=O)N/N=C/c2cc([N+](=O)[O-])ccc2O)c2ccccc2n1	.	3.0*	.	9	.
O=C(O)C1CCCCC1C(=O)Nc1ccc2c(c1)OCCO2 (stereo unspecified)	102	99	92	84	98
COc1cccc(NC(=O)Cc2nnc(SCC(=O)c3ccccc3)n2C)c1	87	72	32*	66	80
Cc1nc2c3ccccc3nc(SCC(=O)N3CC(C)CC(C)C3)n2n1 (stereo unspecified)	97	97	20*	103	80
O=C1CN(C(=O)COc2cccc(F)c2)c2ccccc2N1	.	91	.	96	.
Cc1cccc(C(C)C)c1NC(=O)C1CN(S(=O)(=O)c2ccccc2)CCN1S(=O)(=O)c1ccccc1 (stereo unspecified)	.	94	.	83	.
N#CC1=C2SCC(O)(c3ccccc3)N2C(=O)CC1c1ccccc1F (stereo unspecified)	60	26	15*	27	37
SMILES	Lung fibro prol	PTEN del growth	H69AR inhibit	HCT116 bCat-KO	HUVEC prolif 384
O=C1CCCC(=O)N1c1ccc(Oc2ccc(Cl)cc2)cc1	.	99	.	96	.
CCOC(=O)C1=C(CC)Nc2ccccc2N=C1NC(=O)Nc1ccc(Cl)c(Cl)c1	.	2.6*	.	2.6*	.
Cc1cc(C)c(-n2c(C)cc(/C=C3/NC(=O)NC3=O)c2C)c(C)c1	90	55	17*	72	74
O=C(c1ccc(F)cc1F)N1CCN(c2ncccn2)CC1	104	102	100	110	93
CCCS(=O)(=O)c1c(S(=O)(=O)CCC)c2c3ccccc3ccn2c1C(=O)OC	84	49	27*	41	74
O=C(NC(NC(=S)Nc1ccccc1)C(Cl)(Cl)Cl)c1cccc(Cl)c1 (stereo unspecified)	.	2.0*	.	2.6*	.
CC1=CN2C(=N)/C(=C\c3cn(CCCOc4ccccc4)c4ccccc34)C(=O)N=C2S1	.	6	.	7	.
COC(=O)c1cn(NC(=O)c2cc(OC)cc(OC)c2)c(=O)c2ccccc12	101	89	61	82	98
c1cncc(CNc2ccc3c(c2)OCO3)c1	94	75	80	80	94
O=C(NCC1CCCO1)c1ccc(COc2ccccc2Br)cc1 (stereo unspecified)	.	77	.	94	.
O=C(Oc1cc(=O)n2ccccc2n1)c1ccccc1	.	94	.	97	.

High-throughput results deposited in PubChem BioAssay by SRMLSC.
